Calls of active or inactive are those of the source. The rule behind the calls is not given here.

Usually AUC(0-t) stands for exposure summed from dosing to a finite time, without extrapolation to infinity. High values mean high exposure, low ones low exposure. For orientation: Tmax means the time from dosing to the highest level. For orientation: Cmax means the highest concentration seen after dosing. Broadly, the MRT is a mean duration of stay, worked out from the concentration-time curve. As usually defined, the bioavailability is dose-corrected exposure relative to a reference, in per cent. A high value points to much systemic uptake. The half-life is the time in which the quantity being followed falls by half. Usually Vdss stands for the apparent volume that relates the amount in the body to the concentration in plasma or blood. Higher therefore signals wide distribution into tissue. One may read the MRT last as a mean duration of stay, worked out from the concentration-time curve.

Data set [1] is described as follows: AUC (0 to t) in female Sprague-Dawley rat at 0.5 mg/kg, iv measured for 36 hrs by LC-MS/MS analysis. The settings on record: in vivo. More on the design: dose 0.5 mg/kg, time 36 hrs. It counts as ADME, organism-based. Put shortly:
(§1)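 Sprague-Dawley rats (200–220 g), three per sex per route, were dosed at 0.5 mg/kg IV or 5 mg/kg PO in DMSO/Tween-80/water (1:5:94). Heparinized blood was drawn from 5 min to 36 h after IV dosing and from 1 h to 36 h after oral dosing. Plasma was deproteinized with methanol (2% HCl) plus carbamazepine internal standard, measured by LC-MS/MS, and reported as mean ± SD.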

A short description of data set [2]: Tmax in female Sprague-Dawley rat at 5 mg/kg, po measured for 36 hrs by LC-MS/MS analysis. It counts as ADME, organism-based. Particulars: in vivo. Put shortly:
(§2)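 Sprague-Dawley rats (200–220 g), three males and three females per route group. Dosed 5 mg/kg orally or 0.5 mg/kg IV as a solution in DMSO/T-80/H2O (1:5:94 by volume). Heparinized blood was drawn from 5 min to 36 h after IV and 1–36 h after oral dosing. Plasma was protein-precipitated with methanol (2% HCl) plus carbamazepine internal standard and assayed by LC-MS/MS. Parameters were taken from concentration-time data; n = 3 per sex, mean ± SD.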

Data set [3] is described as follows: Cmax in male Sprague-Dawley rat at 5 mg/kg, po measured for 36 hrs by LC-MS/MS analysis. More on the design: route oral, time 36 hrs, dose 5 mg/kg. It counts as ADME, organism-based. The settings on record: in vivo.
Data set [4] can be described thus: Volume of distribution at steady state in male Sprague-Dawley rat at 0.5 mg/kg, iv measured for 36 hrs by LC-MS/MS analysis. Particulars: in vivo, read-out: Vdss. It counts as ADME, organism-based. Put shortly: as §2
The nature of data set [5]: Tmax in male Sprague-Dawley rat at 5 mg/kg, po measured for 36 hrs by LC-MS/MS analysis. It counts as ADME, organism-based. The settings on record: in vivo. Put shortly: as §2
Data set [6] in a line: MRT(0 to t) in female Sprague-Dawley rat at 0.5 mg/kg, iv measured for 36 hrs by LC-MS/MS analysis. It counts as ADME, organism-based. The settings on record: in vivo.
A short description of data set [7]: AUC (0 to t) in male Sprague-Dawley rat at 0.5 mg/kg, iv measured for 36 hrs by LC-MS/MS analysis. It counts as ADME, organism-based. On the set-up: time 36 hrs, dose 0.5 mg/kg. Particulars: in vivo. Summed up:
as §1

Data set [8] can be described thus: Cmax in female Sprague-Dawley rat at 5 mg/kg, po measured for 36 hrs by LC-MS/MS analysis. It counts as ADME, organism-based. On the set-up: route oral, time 36 hrs, dose 5 mg/kg. Particulars: in vivo.
Data set [9] can be described thus: Oral bioavailability in female Sprague-Dawley rat at 5 mg/kg measured for 36 hrs by LC-MS/MS analysis. It counts as ADME, organism-based. Particulars: in vivo. Summed up: as §2
Data set [10] can be described thus: Half life in male Sprague-Dawley rat at 0.5 mg/kg, iv measured for 36 hrs by LC-MS/MS analysis. The settings on record: in vivo. It counts as ADME, organism-based.
Data set [11] is described as follows: Volume of distribution at steady state in male/female Sprague-Dawley rat at 0.5 mg/kg, iv measured for 36 hrs by LC-MS/MS analysis. It counts as ADME, organism-based. Particulars: in vivo. Summed up: (§3)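 Sprague-Dawley rats (200–220 g), four per route group (2 male, 2 female), given 0.5 mg/kg IV or 5 mg/kg orally in DMSO/T-80/H2O (1:5:94). Heparinized blood was sampled at 5 min–36 h after IV and at 0.5, 1, 3, 4, 6, 8, 10, 12, 24 and 36 h after oral dosing. Plasma was methanol (2% HCl)-precipitated with carbamazepine internal standard and quantified by LC-MS/MS. Parameters reported as mean ± SD.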

Data set [12] deals with Nuclear receptor subfamily 4immunitygroup A member 1 (Homo sapiens, UniProt P22736). The experiment in a line: Modulation of Myc-Nur77 (unknown origin) transfected in human HEK293T cells co-transfected with Flag-tagged Bcl2 assessed as interaction of Nur77 with Bcl2 at 0.5 uM measured after 1 to 3 hrs by co-immunoprecipitation assay. It counts as cell-based. The settings on record: filed as modulator, time 1-3 hrs. Summed up: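 HEK293T cells cotransfected with Flag-Bcl-2 and Myc-Nur77 were treated with or without 0.5 μM compound over the indicated times. They were lysed in Triton X-100 buffer with protease inhibitors; 5% of lysate was kept as input. Lysate was immunoprecipitated with anti-Flag at 4 °C for 12 h, then protein A-Sepharose for 3 h, washed three times in PBS and western blotted.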

The nature of data set [13]: Selectivity index, ratio of IC50 for human MCF-10A cells to IC50 for human BT-549 cells.
Data set [14] is described as follows: AUC (0 to t) in male/female Sprague-Dawley rat at 0.5 mg/kg, iv measured for 36 hrs by LC-MS/MS analysis. Particulars: both, in vivo. On the set-up: dose 0.5 mg/kg, time 36 hrs. It counts as ADME, organism-based. Put shortly:
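Four Sprague-Dawley rats per route (2 male, 2 female; 200–220 g) received 0.5 mg/kg IV or 5 mg/kg PO in DMSO/Tween-80/water (1:5:94). Heparinized blood was taken at 5 min–36 h after IV dosing and at 0.5, 1, 3, 4, 6, 8, 10, 12, 24 and 36 h after oral dosing. Methanol (2% HCl) precipitation with carbamazepine internal standard preceded LC-MS/MS; values are mean ± SD.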

Data set [15] deals with SW-620. Nature of the data set: Induction of apoptosis in human SW-620 cells assessed as PARP cleavage at 0.5 uM measured after 6 hrs by western blot assay. It counts as functional, cell-based. Put shortly:
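Cells exposed to 0.5 µM for 6 h. Lysates resolved by SDS-PAGE and blotted to PVDF, blocked in 5% milk/TBST, probed with primary antibodies at 1:1000, ECL detection. Apoptosis scored as the densitometric ratio of cleaved PARP band to intact PARP band; mean ± SD, n = 3.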

Data set [16] is described as follows: Cmax in male/female Sprague-Dawley rat at 5 mg/kg, po measured for 36 hrs by LC-MS/MS analysis. It counts as ADME, organism-based. The settings on record: both, in vivo. On the set-up: route oral, time 36 hrs, dose 5 mg/kg.
Data set [17] in a line: Half life in male/female Sprague-Dawley rat at 5 mg/kg, po measured for 36 hrs by LC-MS/MS analysis. It counts as ADME, organism-based. The settings on record: both, in vivo.
Data set [18] deals with SW-620. The experiment in a line: Induction of apoptosis in human SW-620 cells assessed as viable cells at 0.5 uM measured after 6 hrs by Annexin V-FITC/PI staining based flow cytometry method (reference value: 98.37%). Particulars: read-out: Activity. It counts as functional. Summed up:
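Cells seeded at 1×10^6 per well and treated with 0.5 µM for 6 h. Floating and adherent cells pooled, stained with Annexin V-FITC for 10 min and propidium iodide for 5 min, then analysed immediately by flow cytometry in FITC and PC5.5 channels. Mean ± SD, n = 3.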
A general note: In flow cytometry, cells or beads pass a laser one at a time.

Data set [19] in a line: MRT(0 to t) in male/female Sprague-Dawley rat at 5 mg/kg, po measured for 36 hrs by LC-MS/MS analysis. Particulars: both, in vivo. It counts as ADME, organism-based. Put shortly:
as §3

For the next data set, the system named is MDA-MB-231. The experiment in a line: Induction of apoptosis in human MDA-MB-231 cells assessed as PARP cleavage at 0.5 uM measured after 6 hrs by western blot assay relative to Di(1H-indol-3-yl)(4-(trifluoromethyl)phenyl)methylium methanesulfonate. It counts as functional. Summed up:
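MDA-MB-231 in DMEM with 10% FBS, 0.5 µM for 6 h, then PARP western blot with 1:1000 primary antibodies and ECL. Cleaved PARP/PARP band intensity ratio expressed relative to the reference methylium methanesulfonate, whose ratio was set to 1. Mean ± SD, n = 3.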
(Immunoblotting shows a protein as a band on a membrane.)

Data set [20] in a line: Oral bioavailability in male/female Sprague-Dawley rat at 5 mg/kg measured for 36 hrs by LC-MS/MS analysis. The settings on record: both, in vivo. It counts as ADME, organism-based. Summed up:
as §3

Data set [21] is described as follows: Selectivity index, ratio of IC50 for human MCF-10A cells to IC50 for human MDA-MB-231 cells. It counts as toxicity. The settings on record: MCF-10A cells versus MDA-MB-231 cells, read-out: Ratio IC50.
Data set [22] is described as follows: MRT(0 to t) in male/female Sprague-Dawley rat at 0.5 mg/kg, iv measured for 36 hrs by LC-MS/MS analysis. The settings on record: in vivo. It counts as ADME, organism-based. Put shortly: as §3

Nuclear receptor subfamily 4immunitygroup A member 1, sequence (P22736 whole entry): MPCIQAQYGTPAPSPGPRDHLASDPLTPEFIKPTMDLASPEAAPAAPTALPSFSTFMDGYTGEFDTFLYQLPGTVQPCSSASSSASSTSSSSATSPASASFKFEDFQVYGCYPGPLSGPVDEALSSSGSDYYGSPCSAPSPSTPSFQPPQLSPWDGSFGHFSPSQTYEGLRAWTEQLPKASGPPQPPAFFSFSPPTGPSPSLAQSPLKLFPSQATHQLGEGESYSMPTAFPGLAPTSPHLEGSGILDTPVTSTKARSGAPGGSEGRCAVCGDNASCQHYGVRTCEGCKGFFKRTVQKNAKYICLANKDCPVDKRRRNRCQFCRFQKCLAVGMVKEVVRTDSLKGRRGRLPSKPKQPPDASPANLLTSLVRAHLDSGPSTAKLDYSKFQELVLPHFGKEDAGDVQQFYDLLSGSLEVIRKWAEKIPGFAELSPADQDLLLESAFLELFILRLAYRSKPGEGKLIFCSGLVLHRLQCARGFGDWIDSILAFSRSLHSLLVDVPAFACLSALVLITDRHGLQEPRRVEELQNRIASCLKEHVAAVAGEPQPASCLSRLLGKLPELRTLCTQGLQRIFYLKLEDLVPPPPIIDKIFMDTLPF

On to `CS(=O)(=O)[O-].FC(F)(F)c1ccc([C+](c2c[nH]c3ccccc23)c2c[nH]c3ccccc23)cc1`, for which the results for the AUC(0-t) at 36 h in data set [1] and in [7] were 1730 ng·h/mL and 1120 ng·h/mL, respectively. The Tmax in data set [2] and in data set [5] was 5.33 h throughout. For the same molecule, the results for the Cmax in data set [3] and in data set [8] were 143 ng/mL and 203 ng/mL, respectively. Moreover, in data set [4], the Vd stood at 2.56 L/kg. The mean residence time (MRT) in data set [6] is 3.59 h. Also, the bioavailability in data set [9] came to 22.8%. The half-life in [10] is 4.05 h.
Consider `CS(=O)(=O)[O-].Cn1cc([C+](c2ccc(C(F)(F)F)cc2)c2c[nH]c3ccccc23)c2ccccc21`, for which the Vdss in [11] is 3.69 L/kg. The outcome (in [12]; with SW-620 [15]) was Active. Also, in data set [13], the “Ratio IC50” value stood at 40. Besides, in data set [14], the exposure AUC(0-t) at 36 h worked out at 501 ng·h/mL. Moreover, in data set [16], the peak concentration (Cmax) worked out at 57.9 ng/mL. Moreover, the half-life in data set [17] is 4.49 h. In addition, the viability at 0.5 µM in the data set with SW-620 [18] is 7.08%. In data set [19], this molecule yielded an MRT last at 36 h of 9.59 h. Besides, the “fold change (FC)” value with MDA-MB-231 was 8.93. In [20], the bioavailability worked out at 14.6%. Moreover, in data set [21], the selectivity ratio was found to be 40. Also, the MRT in data set [22] is 0.56 h.

Source of the values: ChEMBL document CHEMBL4819003, “Optimization of novel oxidative DIMs as Nur77 modulators of the Nur77-Bcl-2 apoptotic pathway” (Eur J Med Chem, 2021).
